The source made the active and inactive calls. The rule behind the calls is not given here.
Legend:
Assay type in all cases: functional, cell-based
K562 = experiment: In vitro antiproliferative against human chronic myelogenous K562 cell line
Method in brief: (§1)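 Exponentially growing cells in RPMI 1640 with 10% FCS, 2 mM L-glutamine, […] and penicillin/streptomycin. Exposed to increasing drug concentrations, diluted from a 1 mg/mL DMSO stock. Cell number per mL was counted by Coulter counter after 48 h, using duplicate cultures per concentration and at least three repeats. IC50 = 50% growth inhibition versus untreated controls, reported as mean ± SE.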

L1210 = experiment: In vitro antiproliferative activity against murine lymphocytic L1210 leukemia cell line; settings: Mus musculus; method in brief: as §1
PBMC = experiment: In vitro antiproliferative activity against human PBM cell line by MTT assay
Method in brief: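 PBMCs isolated from anticoagulant-treated blood of healthy human donors. Cells were cultured with or without compound for 24 h, and growth was read by MTT dye-reduction assay. IC50 taken from dose-response curves of at least two independent experiments, each in triplicate determinations, as mean ± SE.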

HL-60 [1] = experiment: PARP hydrolysis in HL60 cells by an immunoblot assay; settings: Homo sapiens
Method in brief: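 HL-60 cell lysates, equal protein per lane, were run on SDS-PAGE and blotted with an anti-PARP monoclonal antibody to detect PARP cleavage. Etoposide was the positive control.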

HL-60 [2] = experiment: DNA fragmentation in HL60 cells by ethidium bromide staining at 1 uM for 12 hrs; settings: Homo sapiens
HL-60 [3] = experiment: Cytochrome c release in HL60 cells by immunoblotting at 1 uM; settings: Homo sapiens
Method in brief: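 HL-60 cells treated with 1 or 3 µM compound and harvested at 12 h. Cytosolic lysates were immunoblotted with anti-cytochrome c antibody, looking for the 15 kDa band. β-actin served as loading control.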

HL-60 [4] = experiment: In vitro antiproliferative activity against human HL60 myeloid leukemia cell line by MTT assay
HL-60 [5] = experiment: Condensation of chromatin in HL60 cells at 1 uM for 12 hrs; settings: Homo sapiens
Method in brief: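 HL-60 cells exposed to 1 µM compound for 12 h, then DNA stained with Hoechst 33258. Chromatin condensation and apoptotic bodies were examined by fluorescence microscopy. Apoptotic nuclei were counted quantitatively in triplicate, and the experiment was repeated once.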

For `C=C1CC(COc2cc(C(=O)O)n(C)n2)(c2ccc(Cl)cc2)OC1=O` (configuration not stated), the IC50 (K562) was over 10 µM and the IC50 (L1210) was over 10 µM.

In the case of `C=C(Br)C(=O)Nc1ccc2sc(C(=O)NCCNC(=O)c3cc(OCC4(c5ccccc5)CC(=C)C(=O)O4)nn3C)cc2c1` (configuration not stated), the IC50 (K562) is reported as 0.27 µM and the IC50 (L1210) is reported as 0.29 µM.

In the case of `C=C(Br)C(=O)Nc1ccc2sc(C(=O)NCCNC(=O)c3cc(OCC4(c5ccc(-c6ccccc6)cc5)CC(=C)C(=O)O4)nn3C)cc2c1` (configuration not stated), the IC50 (K562) is reported as 0.38 µM, the IC50 (L1210) is reported as 0.29 µM and the IC50 (PBMC) is reported as 8.61 µM. The Activity (HL-60 [1]) was “Active”, the Activity (HL-60 [2]) was “Active” and the Activity (HL-60 [3]) was “Active”. For the same molecule, the IC50 (HL-60 [4]) was 0.36 µM and the Activity (HL-60 [5]) was “Active”.

`C=C1CC(COc2cc(C(=O)O)n(C)n2)(c2ccc(-c3ccccc3)cc2)OC1=O` (configuration not stated) showed an IC50 (K562) of over 10 µM and an IC50 (L1210) of over 10 µM.

`C=C(Br)C(=O)Nc1ccc2sc(C(=O)O)cc2c1` showed an IC50 (K562) of 5 µM and an IC50 (L1210) of 4.5 µM.

With `C=C(Br)C(=O)Nc1ccc2[nH]c(C(=O)NCCNC(=O)c3cc(OCC4(c5ccccc5)CC(=C)C(=O)O4)nn3C)cc2c1` (configuration not stated) the IC50 (K562) was 0.63 µM and the IC50 (L1210) was 0.85 µM.

For `C=C(Br)C(=O)Nc1ccc2oc(C(=O)NCCNC(=O)c3cc(OCC4(c5ccccc5)CC(=C)C(=O)O4)nn3C)cc2c1` (configuration not stated), the IC50 (K562) was 0.42 µM, the IC50 (L1210) was 0.31 µM and the IC50 (PBMC) was 5.44 µM. The Activity (HL-60 [1]) was “Active”, the Activity (HL-60 [2]) was “Active” and the Activity (HL-60 [3]) was “Active”. For the same molecule, the IC50 (HL-60 [4]) was 0.27 µM and the Activity (HL-60 [5]) was “Active”.

For `C=C1CC(COc2cc(C(=O)O)n(C)n2)(c2ccccc2)OC1=O` (configuration not stated), the IC50 (K562) was over 10 µM and the IC50 (L1210) was over 10 µM.

In the case of `C=C(Br)C(=O)Nc1ccc2[nH]c(C(=O)O)cc2c1`, the IC50 (K562) is reported as 5.6 µM and the IC50 (L1210) is reported as 4.3 µM.

In the case of `C=C(Br)C(=O)Nc1ccc2oc(C(=O)NCCNC(=O)c3cc(OCC4(c5ccc(-c6ccccc6)cc5)CC(=C)C(=O)O4)nn3C)cc2c1` (configuration not stated), the IC50 (K562) is reported as 0.41 µM and the IC50 (L1210) is reported as 0.27 µM.

For `C=C(Br)C(=O)Nc1ccc2sc(C(=O)NCCNC(=O)c3cc(OCC4(C)CC(=C)C(=O)O4)nn3C)cc2c1` (configuration not stated), the IC50 (K562) was 1.02 µM and the IC50 (L1210) was 0.84 µM.

`C=C(Br)C(=O)Nc1ccc2c(c1)cc(C(=O)NCCNC(=O)c1cc(OCC3(c4ccc(-c5ccccc5)cc4)CC(=C)C(=O)O3)nn1C)n2C` (configuration not stated) showed an IC50 (K562) of 0.36 µM and an IC50 (L1210) of 0.28 µM.

`C=C(Br)C(=O)Nc1ccc2sc(C(=O)NCCNC(=O)c3cc(OCC4(c5ccc(Cl)cc5)CC(=C)C(=O)O4)nn3C)cc2c1` (configuration not stated) gave an IC50 (K562) of 0.41 µM, an IC50 (L1210) of 0.26 µM and an IC50 (PBMC) of 6.82 µM. For the same molecule, the Activity (HL-60 [1]) was “Active”, the Activity (HL-60 [2]) was “Active” and the Activity (HL-60 [3]) was “Active”. For the same molecule, the IC50 (HL-60 [4]) was 0.29 µM and the Activity (HL-60 [5]) was “Active”.

For `C=C(Br)C(=O)Nc1ccc2oc(C(=O)O)cc2c1`, the IC50 (K562) was 7.25 µM and the IC50 (L1210) was 2.95 µM.

`C=C(Br)C(=O)Nc1ccc2oc(C(=O)NCCNC(=O)c3cc(OCC4(c5ccc(Cl)cc5)CC(=C)C(=O)O4)nn3C)cc2c1` (configuration not stated) gave an IC50 (K562) of 0.71 µM and an IC50 (L1210) of 0.55 µM.

In the case of `C=C1CC(C)(COc2cc(C(=O)O)n(C)n2)OC1=O` (configuration not stated), the IC50 (K562) is reported as over 10 µM and the IC50 (L1210) is reported as over 10 µM.

For `C=C(Br)C(=O)Nc1ccc2[nH]c(C(=O)NCCNC(=O)c3cc(OCC4(c5ccc(-c6ccccc6)cc5)CC(=C)C(=O)O4)nn3C)cc2c1` (configuration not stated), the IC50 (K562) was 0.48 µM and the IC50 (L1210) was 0.36 µM.

With `C=C(Br)C(=O)Nc1ccc2c(c1)cc(C(=O)NCCNC(=O)c1cc(OCC3(c4ccccc4)CC(=C)C(=O)O3)nn1C)n2C` (configuration not stated) the IC50 (K562) was 0.08 µM, the IC50 (L1210) was 0.05 µM and the IC50 (PBMC) was 2.52 µM. The Activity (HL-60 [1]) was “Active”, the Activity (HL-60 [2]) was “Active” and the Activity (HL-60 [3]) was “Active”. The IC50 (HL-60 [4]) was 0.11 µM and the Activity (HL-60 [5]) was “Active”.

`C=C(Br)C(=O)Nc1ccc2c(c1)cc(C(=O)O)n2C` showed an IC50 (K562) of 3.37 µM and an IC50 (L1210) of 2.07 µM.

Reference: ChEMBL document CHEMBL1141193, “Design, synthesis, and biological evaluation of hybrid molecules containing alpha-methylene-gamma-butyrolactones and alpha-bromoacryloyl moieties” (J Med Chem, 2005)
